Assays:
[1] = species on record: Cavia porcellus; experiment: Maximal contractile response as a percentage of that elicited by carbachol.; assay type: functional
Procedure, shortened: (§1)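 Isolated ileum contractions recorded isotonically at 1 g tension with a displacement transducer. Cumulative concentration-response curves built by raising agonist concentration stepwise by a factor of 2.15. Maximal response expressed as a percentage of the carbachol maximum.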

[2] = target: Muscarinic acetylcholine receptor; experiment: In vitro inhibition of binding of (-)-[3H]-NMS to Muscarinic acetylcholine receptor of rat cerebral cortex was determined; assay type: tissue-based
Procedure, shortened: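 Rat cerebral cortex (male Sprague-Dawley, 200–300 g) homogenised in 50 mM Na-K phosphate buffer, pH 7.4, then centrifuged and resuspended at 10 mg wet tissue/mL. Competition with 0.3 nM (–)-[3H]NMS for 30 min at 30 °C, followed by filtration. Nonspecific binding defined with 10 μM atropine. IC50 from a one-site nonlinear fit, converted to Ki by Cheng-Prusoff using NMS Kd 0.076 nM. Three experiments, each in triplicate.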

[3] = species on record: Cavia porcellus; experiment: In vitro muscarinic activity against guinea pig ileum was determined; assay type: functional; procedure, shortened: as §1
[4] = target: Muscarinic acetylcholine receptor; experiment: Dissociation constant of the drug-Muscarinic acetylcholine receptor complex.; assay type: protein assay, Cavia porcellus

Structure (SMILES): CC1CC(=O)N1CC#CC[N+](C)(C)C (configuration not stated)
- Emax [1]: 97
- Ki [2]: 19600 nM
- EC50 [3]: 55000 nM

Structure (SMILES): CC1CCC(=O)N1CC#CC[N+](C)(C)C (configuration not stated)
- Kd [4]: 1700 nM
- Emax [1]: 100
- Ki [2]: 610 nM
- EC50 [3]: 180 nM

Structure (SMILES): CC1CC(=O)N1CC#CCN(C)C (configuration not stated)
- Emax [1]: 95
- Ki [2]: 43000 nM
- EC50 [3]: 88000 nM

Structure (SMILES): CC1CC(=O)N1CC#CCN1CCCC1 (configuration not stated)
- Kd [4]: 1700 nM
- Emax [1]: 0
- Ki [2]: 990 nM

Structure (SMILES): O=C1CCCN1CC#CCN1CCCC1 [OXOTREMORINE]
- Kd [4]: 930 nM
- Emax [1]: 100
- Ki [2]: 830 nM
- EC50 [3]: 35 nM

Structure (SMILES): CC1CCC(=O)N1CC#CCN1CCCC1 (configuration not stated)
- Kd [4]: 93 nM
- Emax [1]: 0
- Ki [2]: 56 nM

Structure (SMILES): CC1CCN(CC#CCN2CCCC2)C1=O (configuration not stated)
- Kd [4]: 11500 nM
- Emax [1]: 100
- Ki [2]: 1200 nM
- EC50 [3]: 500 nM

Structure (SMILES): CC1CC(=O)N(CC#CCN2CCCC2)C1 (configuration not stated)
- Kd [4]: 10000 nM
- Emax [1]: 0
- Ki [2]: 5000 nM

Structure (SMILES): O=C1CCN1CC#CCN1CCCC1
- Emax [1]: 100
- Ki [2]: 940 nM
- EC50 [3]: 290 nM

Structure (SMILES): CC1CCC(=O)N1CC#CCN(C)C (configuration not stated)
- Kd [4]: 4300 nM
- Emax [1]: 102
- Ki [2]: 2200 nM
- EC50 [3]: 910 nM

Structure (SMILES): CC1CN(CC#CCN2CCCC2)C1=O (configuration not stated)
- Emax [1]: 23
- Ki [2]: 5600 nM
- EC50 [3]: 24000 nM

Source: ChEMBL document CHEMBL1125046, “Beta-lactam analogues of oxotremorine. 3- and 4-methyl-substituted 2-azetidinones” (J Med Chem, 1990)
